Assays:
92.1 cells = test: Block of FR-elicited re-differentiation; assay type: cell-based, human; details: 92.1, 7 days GSK503 and 3 days FR
PRC2 (Ezh1/2) = test: Histone H3; assay type: cell-based, human; details: 92.1, 7 days GSK503, immunoblot
Method in brief: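 92.1 cells were treated with GSK503 for 7 days, and histones were isolated with a purification kit. Samples ran on 15% SDS-PAGE, were blotted to PVDF, blocked in 5% milk/TBST, and detected with IRDye-coupled secondary antibodies. H3K27me3 densitometry was normalized to total H3 and compared with DMSO control. Three independent experiments.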

With Cc1cc(C)c(CNC(=O)c2cc(-c3ccc(N4CCN(C)CC4)nc3)cc3c2c(C)cn3C(C)C)c(=O)[nH]1 [GSK503] the “Ability of FR to re-differentiate cells (morphology and pigmentation)” value (92.1 cells) was “blocked” and the “Histone H3(Lys27) trimethylation” value (PRC2 (Ezh1/2)) was “reduced”.
